Data as given in PMC4714678 (Cancer Science, 2015).
No end group written: not given here.

Key:
[1] = tested on: subintestinal vein vessels (SIV) of zebrafish; experiment: Transgenic zebrafish embryo angiogenesis assay; type: in vivo; conditions: doses of the angiogenesis test
[2] = Pre‐clinical toxicology study; type: in vivo, mouse, rat and monkey
[3] = previous studies; cited from earlier work
[4] = tested on: cancer cells (BGC‐823, PG and HT‐29); experiment: Fluorescence visualization for entry of peptides; type: cell-based, human; conditions: BGC‐823, PG and HT‐29 cells, 25 μg/mL FITC‐conjugated peptide, 3 h, fixed, DAPI
In short: (§1)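 Test peptide FITC-conjugated, or FITC-TAT cell-penetrating peptide, each at 25 μg/mL, applied for 3 h. HUVEC were isolated in-house. BGC-823, PG and HT-29 were grown in RPMI-1640 with 10% FBS at 37°C in 5% CO2. Cells were then fixed in 4% paraformaldehyde, permeabilized with 0.1% NP-40 in PBS, nuclei stained with DAPI (5 ng/mL), washed three times in PBS, and imaged by confocal microscopy.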

HUVEC = experiment: Fluorescence visualization for entry of peptides; type: cell-based, human; conditions: 25 μg/mL FITC‐conjugated peptide, 3 h, fixed, DAPI
In short: as §1

With DSGEGDFLAEGGGVR [fibrinostatin] the toxicity to zebrafish [1] was “no tocixity”, the “side effects in toxicology study” value ([2]; pre‐clinical animal models, GLP standards, data not shown) was “no observable side effects” and the margin of safety ([2]; single‐dose acute toxicity testing and repeated‐dose chronic toxicity study in the mouse, rat and monkey) was “wide margin of safety”.

For ADSGEGDFLAEGGGVR [FpA], the “anti‐angiogenesis activity of synthetic peptide” value [3] is listed as “inactive”.

In the case of `N=C(N)NCCC[C@H](NC(=O)CNC(=S)Nc1ccc2c(c1)C(=O)OC21c2ccc(O)cc2Oc2cc(O)ccc21)C(=O)N[C@@H](CCCCN)C(=O)N[C@@H](CCCCN)C(=O)N[C@@H](CCCNC(=N)N)C(=O)N[C@@H](CCCNC(=N)N)C(=O)N[C@@H](CCC(N)=O)C(=O)N[C@@H](CCCNC(=N)N)C(=O)N[C@@H](CCCNC(=N)N)C(=O)N[C@@H](CCCNC(=N)N)C(=O)NCC(=O)N[C@@H](Cc1ccc(O)cc1)C(=O)O` [FITC‐labeled TAT peptide], the “entry into cells (confocal fluorescence)” value [4] is reported as “entered” and the “entry into cells (confocal fluorescence)” value (HUVEC) is reported as “entered”.

In the case of ADSGEGDFLAEGGGVRGPRVVERH [alphastatin], the “anti‐angiogenesis activity of synthetic peptide” value [3] is given as “showed anti‐angiogenesis activity”.
